In data set [1] the test system is Enterobacter cloacae. Briefly: In vitro minimum inhibitory concentration (MIC) against Enterobacter cloacae A 9656 at 37 degrees C for 18 h. It counts as functional.
The test system of data set [2] is Pseudomonas aeruginosa. Briefly: In vitro minimum inhibitory concentration (MIC) against Pseudomonas aeruginosa A 9843 at 37 degrees C for 18 h. It counts as functional. The method in brief: (§1)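 Two-fold serial broth dilution in nutrient broth. Inoculum adjusted to 10^6 cfu/mL. Compounds tested from 0.0005 to 250 µg/mL.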
The subject of data set [3] is Staphylococcus aureus. The data set is described as follows: In vitro minimum inhibitory concentration (MIC) against Staphylococcus aureus Smith A 9537 at 37 degrees C for 18 hr. It counts as functional. The method in brief: as §1
The test system of data set [4] is Serratia marcescens. The data set is described as follows: In vitro minimum inhibitory concentration (MIC) against Serratia marcescens A 20019 at 37 degrees C for 18 hr. It counts as functional. A digest of the protocol:
as §1

In data set [5] the test system is Enterococcus faecalis. Briefly: In vitro minimum inhibitory concentration (MIC) against Enterococcus faecalis A 9808 at 37 degrees C for 18 h. It counts as functional. The method in brief: as §1
For data set [6], the system named is Escherichia coli. Briefly: In vitro minimum inhibitory concentration (MIC) against Escherichia coli A 15119 at 37 degrees C for 18 h. It counts as functional. The method in brief:
as §1

The subject of data set [7] is Morganella morganii. Briefly: In vitro minimum inhibitory concentration (MIC) against Morganella morganii A 15153 at 37 degrees C for 18 h. Format: functional. A digest of the protocol:
as §1

In data set [8] the test system is Enterococcus faecium. Briefly: In vitro minimum inhibitory concentration (MIC) against Enterococcus faecium A 24885 at 37 degrees C for 18 h. It counts as functional. A digest of the protocol:
as §1

In data set [9] the test system is Klebsiella pneumoniae. Briefly: In vitro minimum inhibitory concentration (MIC) against Klebsiella pneumoniae A 9664 at 37 degrees C for 18 h. It counts as functional. A digest of the protocol: as §1
Data set [10] concerns Pseudomonas aeruginosa. The data set is described as follows: Efficacy on systematic infections against Pseudomonas aeruginosa A 9843 after oral administration in mice. It counts as functional. As to conditions: read-out: PD50. The method in brief: (§2)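 Mice given compound orally after lethal systemic infection. Read-out is the oral dose protecting 50% of mice from death (PD50), reported in mg/kg.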

Data set [11] has as its system Klebsiella pneumoniae. The data set is described as follows: Efficacy on systematic infections against Klebsiella pneumoniae A 9664 after oral administration in mice. Format: functional. As to conditions: read-out: PD50. A digest of the protocol: as §2
Data set [12] has as its system Staphylococcus aureus. The data set is described as follows: Efficacy on systematic infections against Staphylococcus aureus A 9537 after oral administration in mice. Format: functional. As to conditions: read-out: PD50. The method in brief:
as §2

Data set [13] can be described thus: Tested for aqueous solubility. As to conditions: aqueous medium.
Data set [14] concerns Pseudomonas aeruginosa. Briefly: In vitro minimum inhibitory concentration (MIC) against Pseudomonas aeruginosa A 9843 at 37 degrees Celsius for 18 h. It counts as functional. A digest of the protocol: as §1
Data set [15] has as its system Pseudomonas aeruginosa. Briefly: In vitro minimum inhibitory concentration (MIC) against Pseudomonas aeruginosa A 9843 at 37 degree C for 18 h. It counts as functional. A digest of the protocol:
as §1

In data set [16] the test system is Escherichia coli. The data set is described as follows: Efficacy on systematic infections against Escherichia coli A 15119 after oral administration in mice. Format: functional. As to conditions: read-out: PD50. The method in brief:
as §2

Data set [17] concerns Escherichia coli. Briefly: In vitro minimum inhibitory concentration (MIC) against Escherichia coli A 15119 at 37 degrees Celsius for 18 h. It counts as functional. The method in brief:
as §1

Values after ≈ are worked out from the molar mass of the structure shown.

As for `CN1CCN(c2cc3c(cc2F)c(=O)c(C(=O)O)cn3C(C)(C)C)CC1.Cl`, the minimum inhibitory concentration (MIC) in [1] worked out at 0.25 µg/mL; in data set [2], 0.5 µg/mL; in data set [3] it was 0.03 µg/mL; in data set [4] it was 1 µg/mL; in data set [5], 4 µg/mL; in [6], 0.03 µg/mL. Further, the MIC is 0.25 µg/mL in data set [7], 16 µg/mL in data set [8] and 0.25 µg/mL in data set [9].

As for `CC1CN(c2cc3c(cc2F)c(=O)c(C(=O)O)cn3C(C)(C)C)CCN1` (stereo not given), the ED50 in [10] is 25 mg/kg; in data set [11] it was 5.4 mg/kg; in data set [12] it was 5.4 mg/kg. In addition, the minimum inhibitory concentration (MIC) in data set [1] came to 0.03 µg/mL (≈ 0.083 µM); in data set [2], 1 µg/mL (≈ 2.77 µM); in data set [3], 0.06 µg/mL (≈ 0.166 µM); in data set [4], 0.5 µg/mL (≈ 1.38 µM); in data set [5] it was 1 µg/mL (≈ 2.77 µM); in [6] it was 0.008 µg/mL (≈ 0.0221 µM). The minimal inhibitory concentration (MIC) in [7] turned out to be 0.5 µg/mL (≈ 1.38 µM); in data set [8] it was 4 µg/mL (≈ 11.1 µM); in [9], 0.015 µg/mL (≈ 0.0415 µM). This molecule also displayed a solubility in data set [13] of 1560 µg/mL (≈ 4320 µM).

With `CC1(N)CCN(c2cc3c(cc2F)c(=O)c(C(=O)O)cn3C(C)(C)C)C1` (stereo not given), the MIC was 0.5 µg/mL (≈ 1.38 µM) in [1]; 0.06 µg/mL (≈ 0.166 µM) in data set [3]; 2 µg/mL (≈ 5.53 µM) in data set [4]; 0.5 µg/mL (≈ 1.38 µM) in data set [5]; 2 µg/mL (≈ 5.53 µM) in [14]; 0.5 µg/mL (≈ 1.38 µM) in data set [6]. The minimal inhibitory concentration (MIC) in [7] turned out to be 1 µg/mL (≈ 2.77 µM); in data set [8], 4 µg/mL (≈ 11.1 µM); in data set [9] it was 0.25 µg/mL (≈ 0.692 µM).

With `CC1(N)CCN(c2nc3c(cc2F)c(=O)c(C(=O)O)cn3C(C)(C)C)C1` (stereo not given), the minimum inhibitory concentration (MIC) amounted to 0.13 µg/mL (≈ 0.359 µM) in [1]; 0.015 µg/mL (≈ 0.0414 µM) in data set [3]; 0.5 µg/mL (≈ 1.38 µM) in data set [4]; 0.5 µg/mL (≈ 1.38 µM) in data set [5]; 2 µg/mL (≈ 5.52 µM) in data set [14]; 0.06 µg/mL (≈ 0.166 µM) in data set [6]. Besides, the values for the minimum inhibitory concentration (MIC) in [7], in [8] and in [9] were 0.5 µg/mL (≈ 1.38 µM), 4 µg/mL (≈ 11 µM) and 0.06 µg/mL (≈ 0.166 µM), respectively.

Take `CCNCC1CCN(c2nc3c(cc2F)c(=O)c(C(=O)O)cn3C(C)(C)C)C1` (stereo not given): the MIC in data set [1] was determined as 0.25 µg/mL (≈ 0.64 µM); in data set [3], 0.13 µg/mL (≈ 0.333 µM); in data set [4] it was 1 µg/mL (≈ 2.56 µM); in data set [5], 2 µg/mL (≈ 5.12 µM); in [14], 2 µg/mL (≈ 5.12 µM); in [6] it was 0.13 µg/mL (≈ 0.333 µM). Further, the MIC in [7] came to 1 µg/mL (≈ 2.56 µM); in [8], 8 µg/mL (≈ 20.5 µM); in data set [9], 0.25 µg/mL (≈ 0.64 µM).

Consider `CS(=O)(=O)O.C[C@H]1CN(c2nc3c(cc2F)c(=O)c(C(=O)O)cn3C(C)(C)C)C[C@H]1N`, for which the ED50 in data set [10] stood at 9 mg/kg; in data set [11] it was 4.1 mg/kg; in [12], 1.6 mg/kg; in data set [16] it was 2.4 mg/kg. The MIC worked out at 0.13 µg/mL in data set [1]; 0.015 µg/mL in data set [3]; 0.25 µg/mL in data set [4]; 0.13 µg/mL in [5]; 0.5 µg/mL in data set [15]; 0.25 µg/mL in data set [6]. The results for the MIC in data set [7], in data set [8] and in data set [9] were 0.5 µg/mL, 1 µg/mL and 0.03 µg/mL, respectively.

In the case of `CC(C)(C)n1cc(C(=O)O)c(=O)c2cc(F)c(N3C[C@@H](N)[C@@H](F)C3)nc21.CS(=O)(=O)O`, the MIC in [1] was found to be 0.25 µg/mL; in [3], 0.015 µg/mL; in data set [4], 0.5 µg/mL; in data set [5], 0.5 µg/mL; in data set [15] it was 2 µg/mL; in data set [7], 0.5 µg/mL. Further, the figures for the MIC in data set [8], in [9] and in [17] were 4 µg/mL, 0.06 µg/mL and 0.25 µg/mL, respectively.

As for `CN1C2CCC1CN(c1cc3c(cc1F)c(=O)c(C(=O)O)cn3C(C)(C)C)C2.Cl`, the MIC in [1] was determined as 0.13 µg/mL; in data set [3], 0.13 µg/mL; in data set [4], 0.5 µg/mL; in data set [5], 2 µg/mL; in data set [15] it was 4 µg/mL; in [7], 1 µg/mL. In addition, the values for the MIC in [8], in data set [9] and in data set [17] were 8 µg/mL, 0.13 µg/mL and 0.5 µg/mL, respectively.

The record behind these values is ChEMBL document CHEMBL1124759, “Fluoronaphthyridines and quinolones as antibacterial agents. 2. Synthesis and structure-activity relationships of new 1-tert-butyl 7-substituted derivatives” (J Med Chem, 1990).
